Screens: PubChem BioAssay, several laboratories
XBP1 UPR activ – activators of adaptive arm of unfolded protein response (XBP1); CHO-XBP1 luciferase reporter, IRE1-XBP1 UPR activation, luminescence; percent of tunicamycin response, DMSO as zero; activation, % at 20 µM; hit rate 0.33% among 330,000;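 active = versus positive control, 20 µM dose yields 30% or more activation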;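 note: 100% = tunicamycin at 10 µg/mL and 0% = DMSO only wells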
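Material: CHO-XBP1 cells stably carrying IRE1-XBP1-driven luciferase reporter / Amount: 1000 cells per well / Compound: 20 µM, 1% DMSO / Times: 6 h treatment, 37 °C / Detection: luciferase luminescence / Measure: % activation of reporter signal versus tunicamycin and DMSO controls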
CHOP inhibitor – inhibitors of CHOP induction in ER stress response. CHO-K1 CHOP-promoter luciferase, tunicamycin-induced, 15-18 h. inhibition, % at 10 µM. hit rate 3.8% among 220,000. AID 2732;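 active = compounds that reduced the stress-induced luciferase reporter signal by more than about 70% of percent inhibition, limit read from the data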;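 note: 0% = tunicamycin plus vehicle and 100% = wells without tunicamycin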
PvdQ inh – P. aeruginosa PvdQ acylase inhibition; purified PvdQ acylase, fluorescence plate reader; hit rate 0.063% among 340,000; inhibition, % at 10 µM; in the data active = inhibition above about 30%, passing the limit was not always enough;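 note: 0% = vehicle neutral wells and 100% = reference inhibitor wells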
CHOP UPR activ – apoptotic UPR (CHOP) activation; AID 449763; CHO-CHOP luciferase reporter, luminescence; percent of tunicamycin response over DMSO baseline; activation, % at 10 µM; hit rate 0.34% among 330,000;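 active = at 10 µM dose, activation of 40% or more, normalized to positive control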;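 note: 100% = tunicamycin at 10 µg/mL and 0% = DMSO alone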
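System: CHO-CHOP luciferase reporter cell line; amount: 500 cells/well; buffer or medium: F12 medium containing 10% fetal bovine serum; incubation: 6 h compound exposure at 37 °C after overnight seeding; measured by: luciferase luminescence after 10 min with Steady-Glo reagent; evaluation: % reporter activation, DMSO baseline versus tunicamycin full activation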
Numbers without * were called inactive; / = no result given. Only a selection was taken, and hits are over-represented in it overall.

SMILES	XBP1 UPR activ	CHOP inhibitor	PvdQ inh	CHOP UPR activ
CCCOc1ccc(S(=O)(=O)NCc2ccc(OC)cc2)cc1	-2	80*	-1	0
COc1ccccc1Oc1ccc2c(c1)C(=O)N(c1cccc(O)c1)C2=O	-2	90*	-9	5
COc1ccc(S(=O)(=O)n2nc(OC(=O)C3CCCCC3)cc2N)cc1	2	74*	-15	-1
Cc1ccc2oc3ccccc3c(=O)c2c1	/	/	-8	/
Cc1nc(N2CCCCC2C)c2c(C)c(C(=O)Nc3cccc(C(F)(F)F)c3)sc2n1 (stereo not given)	4	80*	2	1
Cc1nc(N2CCCCC2)c2c(C)c(C(=O)Nc3ccccc3C(F)(F)F)sc2n1	-1	71*	11	0
O=C1CCCCC1C(Nc1ccc(Cl)cc1)c1ccccc1 (stereo not given)	0	94*	-15	1
CCOC(=O)c1c(C)[nH]c(C(=O)COC(=O)C2(C)CC2(Cl)Cl)c1C (stereo not given)	5	81*	-13	1
O=C(NNC(=O)c1cc2cc3ccccc3nc2s1)c1cccc(Cl)c1	2	-16	13	1
CC(=O)c1sc(NC(=O)c2cc3c(C)nn(-c4ccccc4)c3s2)nc1C	-2	81*	4	-1
O=C(Nc1ccc(Cl)cc1)Nc1csc([N+](=O)[O-])c1	8	76*	/	14
CCc1ccc(S(=O)(=O)/N=C2\C=C(Nc3ccc(O)cc3)C(=O)c3ccccc32)cc1	-10	/	2	3
CCOc1ccc2nc(NCCNC(=O)C(C)C)c(C)cc2c1	0	71*	-1	2
Cc1cccc(NC(=O)NC(C)C(c2ccccc2)N2CCN(C)CC2)c1 (stereo not given)	0	9	-1	-1
Cc1cc2c(N=NC(=O)CCc3ccccc3)c(O)[nH]c2cc1Br	-3	83*	11	-1
COc1ccc(C(=O)Nc2ccc(N3CCN(Cc4ccccc4)CC3)cc2)cc1	-2	-9	-15	-1
O=C(Cc1ccc(-n2c(=S)[nH]c3ccccc3c2=O)cc1)N1CCN(c2ccccc2)CC1	1	32	-22	-1
NC(=NC(=O)c1ccc(OCC(F)(F)F)nc1)c1ccccc1	-1	25	5	0
O=C(O)c1ccccc1NC(c1ccccc1)c1ccc2cccnc2c1O (stereo not given)	/	/	0	/
Cc1ccc(C)c(N(CC(=O)N/N=C/c2ccc(-c3ccc([N+](=O)[O-])cc3)o2)S(=O)(=O)c2ccccc2)c1	-1	82*	3	-2
Cc1ccc(-c2nn(-c3ccccc3)cc2/C=N/n2c(-c3cccs3)n[nH]c2=S)cc1	3	21	/	2
Cc1ccc(NC2=CC(=O)C(=O)c3ccccc32)cc1	17	12	5	45*
COc1ccc(NC2CCCN(C(=O)CSc3ccccc3)C2)cc1OC (stereo not given)	-3	/	2	-1
CCOC(=O)c1c(CSc2nc(C)cc(C)c2C#N)n(C)c2cc(Br)c(OC(C)=O)cc12	4	1	-5	1
CN(C)c1ccc(/C=C/c2ccc3ccccc3n2)cc1	/	78*	0	/
SMILES	XBP1 UPR activ	CHOP inhibitor	PvdQ inh	CHOP UPR activ
Cc1cccc(Nc2nc(-c3c(C)nc4ccccn34)cs2)c1	6	77*	-10	10
O=[N+]([O-])c1cc(CN2CCN(c3ccccc3)CC2)c(O)c2ncccc12	14	77*	2	10
O=C(COc1coc(CN2CCN(c3ccc(F)cc3)CC2)cc1=O)NCC1CCCO1 (stereo not given)	-1	/	-9	1
Cc1ccc(S(=O)(=O)n2nc(C)c(Br)c2C)c(C)c1C	-1	89*	-7	-1
CCCCSc1nnc(CCCCCNC(=O)OC(C)(C)C)o1	-4	79*	15	-2
CN=C1S/C(=C\c2ccc(SC)cc2)C(=O)N1C	7	/	48*	3
CC(NC(=O)CSCc1ccccc1Br)c1ccccc1 (stereo not given)	-1	6	-2	3
COc1ccc(S(=O)(=O)N2CCOCC2)cc1NC(=O)/C=C/c1ccccc1	-2	/	-10	2
Cc1cccc(C)c1NC(=S)N(Cc1ccccc1)Cc1cccs1	-2	19	-7	1
O=C(NC12CC3CC(CC(C3)C1)C2)c1ccccc1O	3	77*	-6	2
O=C(CNC(=O)C(c1ccccc1)c1ccccc1)N/N=C/c1cccnc1	0	-9	-18	0
Cc1c(C(=O)NC2CCCc3ccccc32)oc2ccc(S(=O)(=O)N3CCCC3)cc12 (stereo not given)	6	52	-7	-1
Cc1ccc(NC(=O)CSc2nc3ncc(Cl)cc3[nH]2)c(C)c1	-2	/	-7	2
CC(=O)Nc1ccc(NC(=O)Cc2ccc(-c3ccccc3)cc2)cc1	-2	/	-1	0
CCN(C(=O)COC(=O)CNC(=O)c1cccs1)c1c(N)n(Cc2ccccc2)c(=O)[nH]c1=O	/	/	-1	/
Cc1cccc(NC(=O)CSc2nnc(CCC(=O)Nc3ccc(C)c(Cl)c3)n2C)c1	-2	37	8	-3
O=C(CSc1nc2ccccc2c(=O)[nH]1)c1ccccc1	1	-12	-12	2
Cc1ccc(C2=NC(=O)/C(=C/c3cc(O)c(O)c(Br)c3)S2)cc1	2	72*	-13	1
CN(C)S(=O)(=O)c1cccc(NC(=O)CN2C(=O)NC3(CCc4ccccc4C3)C2=O)c1 (stereo not given)	0	/	-15	-1
CCOC(=O)c1ccccc1NC1c2ccccc2C(=O)N1c1ccc(C)cn1 (stereo not given)	-3	85*	-2	5
O=C(O)C(CCc1ccccc1)N1C(=O)c2ccccc2C1=O (stereo not given)	/	/	3	/
CCC(=O)NC(NC(=S)Nc1cccc2cccnc12)C(Cl)(Cl)Cl (stereo not given)	-1	10	13	2
CCc1nn(CC(=O)NCCc2ccc(OC)cc2OC)c(=O)c2cc3occc3n12	-1	/	-9	2
CNC(=S)N(CCc1c(C)[nH]c2ccc(F)cc12)Cc1ccco1	0	/	-18	1
Cc1ccc2nc(-c3ccc(O)cc3)oc2c1	-1	/	32*	1
CCOC(=O)C1CCCN(S(=O)(=O)c2ccc(F)c(C(=O)Nc3ccc(F)c(F)c3)c2)C1 (stereo not given)	-1	76*	3	0
Cc1cccc(C)c1NC(=O)COC(=O)c1ccc(N2CCCC2)c([N+](=O)[O-])c1	-2	80*	-12	1
CC(C)NS(=O)(=O)c1ccc(OCC(=O)Nc2ccc3c(c2)OCO3)c(Cl)c1	0	70*	-13	-1
Cc1ccc(-c2nnc3ccc(SCC(=O)N4CCc5ccccc54)nn23)cc1	19	85*	10	5
CCOP(=O)(c1ccccc1)c1nc(-c2ccccc2C)oc1N1CCCCC1 (stereo not given)	-2	91*	/	-1
